Measured values reported in ChEMBL document CHEMBL1629438, “Selective peroxisome proliferator-activated receptor δ isosteric selenium agonists as potent anti-atherogenic agents in vivo” (Bioorg Med Chem Lett, 2010).
The source made the active and inactive calls. The calls are words filed in the database; no cut-off is given here.

Tests used:
[1] = biological target: T1, Peroxisome proliferator-activated receptor gamma (Homo sapiens, UniProt P37231); experiment: Agonist activity at human PPAR-gamma expressed in african green monkey CV-1 cells after 24 hrs by luciferase reporter gene assay; format: functional, cell-based
T1 sequence (P37231 whole entry): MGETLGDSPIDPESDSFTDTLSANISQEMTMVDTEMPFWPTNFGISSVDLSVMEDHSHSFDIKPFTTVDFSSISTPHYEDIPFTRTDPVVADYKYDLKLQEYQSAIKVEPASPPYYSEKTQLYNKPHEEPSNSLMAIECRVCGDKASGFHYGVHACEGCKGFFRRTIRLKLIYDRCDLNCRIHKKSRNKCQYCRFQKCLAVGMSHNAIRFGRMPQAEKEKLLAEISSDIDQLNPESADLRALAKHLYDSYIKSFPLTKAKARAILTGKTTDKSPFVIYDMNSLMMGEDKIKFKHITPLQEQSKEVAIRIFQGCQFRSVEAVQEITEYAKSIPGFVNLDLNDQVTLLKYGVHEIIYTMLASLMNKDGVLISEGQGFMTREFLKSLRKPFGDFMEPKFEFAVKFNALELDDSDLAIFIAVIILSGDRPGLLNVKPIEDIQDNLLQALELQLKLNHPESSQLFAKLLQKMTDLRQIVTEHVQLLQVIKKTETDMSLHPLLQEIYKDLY

[2] = biological target: T2, Peroxisome proliferator-activated receptor delta (Homo sapiens, UniProt Q03181); experiment: Agonist activity at human PPAR-delta expressed in african green monkey CV-1 cells after 24 hrs by luciferase reporter gene assay; format: functional, cell-based
T2 sequence (Q03181 whole entry): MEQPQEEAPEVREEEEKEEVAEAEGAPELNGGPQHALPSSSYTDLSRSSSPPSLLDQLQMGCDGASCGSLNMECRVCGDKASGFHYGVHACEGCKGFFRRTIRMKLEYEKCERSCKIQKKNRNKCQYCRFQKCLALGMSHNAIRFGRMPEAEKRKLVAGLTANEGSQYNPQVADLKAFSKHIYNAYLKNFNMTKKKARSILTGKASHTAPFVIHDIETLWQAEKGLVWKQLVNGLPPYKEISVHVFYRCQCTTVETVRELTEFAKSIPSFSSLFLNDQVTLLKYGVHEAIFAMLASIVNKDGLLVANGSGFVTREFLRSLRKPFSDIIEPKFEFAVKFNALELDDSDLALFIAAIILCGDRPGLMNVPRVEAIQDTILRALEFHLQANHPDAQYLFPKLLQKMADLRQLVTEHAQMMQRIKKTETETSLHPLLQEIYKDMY
How it was run: (§1)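 Cell-based co-transfection reporter assay, with EC50 values derived for each PPAR subtype.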

[3] = biological target: T3, Peroxisome proliferator-activated receptor alpha (Homo sapiens, UniProt Q07869); experiment: Agonist activity at human PPAR-alpha expressed in african green monkey CV-1 cells after 24 hrs by luciferase reporter gene assay; format: functional, cell-based; how it was run: as §1
T3 sequence (Q07869 whole entry): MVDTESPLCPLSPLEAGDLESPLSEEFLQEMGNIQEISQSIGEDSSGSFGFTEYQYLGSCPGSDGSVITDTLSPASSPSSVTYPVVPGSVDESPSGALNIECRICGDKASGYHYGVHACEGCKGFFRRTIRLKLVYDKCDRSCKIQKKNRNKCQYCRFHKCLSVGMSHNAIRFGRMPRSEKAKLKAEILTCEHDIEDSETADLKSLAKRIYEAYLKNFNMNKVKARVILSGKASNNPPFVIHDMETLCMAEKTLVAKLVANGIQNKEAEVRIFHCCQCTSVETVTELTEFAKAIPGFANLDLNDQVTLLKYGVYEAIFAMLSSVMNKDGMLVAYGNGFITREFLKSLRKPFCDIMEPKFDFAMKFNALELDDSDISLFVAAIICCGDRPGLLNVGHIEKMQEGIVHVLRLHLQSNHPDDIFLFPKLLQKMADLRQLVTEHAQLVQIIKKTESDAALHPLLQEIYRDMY

Mus musculus [4] = experiment: Toxicity in LDLR-deficient mouse assessed as increase in liver weight at 60 mg/kg; format: organism-based; set-up: dose 60 mg/kg; conditions: in vivo
[5] = Drug level in LDLR-deficient mouse serum at 60 mg/kg; format: ADME, organism-based; set-up: dose 60 mg/kg
[6] = biological target: T4, Peroxisome proliferator-activated receptor alpha (Mus musculus) (UniProt P23204); experiment: Agonist activity at mouse PPAR-alpha expressed in african green monkey CV-1 cells after 24 hrs by luciferase reporter gene assay; format: functional, cell-based
T4 sequence (whole entry): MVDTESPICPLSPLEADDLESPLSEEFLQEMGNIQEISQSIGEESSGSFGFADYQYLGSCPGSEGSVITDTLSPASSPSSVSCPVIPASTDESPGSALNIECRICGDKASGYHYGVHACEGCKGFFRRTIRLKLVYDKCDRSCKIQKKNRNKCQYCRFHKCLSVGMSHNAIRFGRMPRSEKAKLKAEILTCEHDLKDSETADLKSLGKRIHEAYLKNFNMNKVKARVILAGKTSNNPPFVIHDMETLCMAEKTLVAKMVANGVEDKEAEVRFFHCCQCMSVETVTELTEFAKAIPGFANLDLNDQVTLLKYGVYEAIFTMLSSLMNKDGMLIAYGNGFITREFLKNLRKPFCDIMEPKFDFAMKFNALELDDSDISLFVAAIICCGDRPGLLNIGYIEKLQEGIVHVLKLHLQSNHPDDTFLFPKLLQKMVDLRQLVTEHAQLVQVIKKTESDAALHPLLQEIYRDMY

Mus musculus [7] = experiment: Antiatherogenic effect in HC/HF diet-fed apolipoprotein E-deficient C57BL/6J mouse assessed as increase in HDL-cholesterol at 2 mg/kg/day for 4 weeks; format: functional, organism-based
How it was run: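 Apoe-/- mice, eight weeks old, fed an atherogenic HC/HF diet (1.25% cholesterol, 21% fat) for 14 weeks. They received 2 mg/kg/day of test agent (n = 7) or vehicle (n = 6) over the final 4 weeks, then were compared with the vehicle group.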

[8] = biological target: T5, Peroxisome proliferator-activated receptor gamma (Mus musculus) (UniProt P37238); experiment: Agonist activity at mouse PPAR-gammaexpressed in african green monkey CV-1 cells after 24 hrs by luciferase reporter gene assay; format: functional, cell-based
T5 sequence (whole entry): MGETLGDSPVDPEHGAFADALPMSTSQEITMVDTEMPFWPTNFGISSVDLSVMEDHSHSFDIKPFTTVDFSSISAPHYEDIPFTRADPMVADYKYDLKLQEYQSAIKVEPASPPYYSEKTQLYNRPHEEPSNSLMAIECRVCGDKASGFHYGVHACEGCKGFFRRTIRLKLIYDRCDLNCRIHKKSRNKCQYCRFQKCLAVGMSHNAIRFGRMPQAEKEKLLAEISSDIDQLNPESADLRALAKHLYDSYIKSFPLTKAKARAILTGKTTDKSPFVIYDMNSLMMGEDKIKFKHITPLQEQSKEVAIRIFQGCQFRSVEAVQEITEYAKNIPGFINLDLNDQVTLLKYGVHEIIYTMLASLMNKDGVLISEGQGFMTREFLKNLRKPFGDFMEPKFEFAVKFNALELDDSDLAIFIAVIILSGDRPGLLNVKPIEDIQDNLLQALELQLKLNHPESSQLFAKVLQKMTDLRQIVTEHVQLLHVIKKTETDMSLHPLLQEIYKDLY

Compound	EC50 [1]	EC50 [2]	EC50 [3]	Activity (Mus musculus [4])	Cmax [5]	Activity [6]	Activity (Mus musculus [7])	Activity [8]
CCC(Oc1ccc([Se]Cc2sc(-c3ccc(C(F)(F)F)c(F)c3)nc2C)cc1C)C(=O)O (configuration not stated)	0.271 µM	0.007 µM	> 1 µM	–	–	–	–	–
Cc1cc([Se]Cc2sc(-c3ccc(C(F)(F)F)cc3)nc2C)ccc1OC(C)(C)C(=O)O	0.1 µM	0.0045 µM	0.0152 µM	–	–	–	–	–
Cc1cc([Se]Cc2sc(-c3ccc(C(F)(F)F)c(F)c3)nc2C)ccc1OC(C)C(=O)O (configuration not stated)	> 1 µM	0.0085 µM	0.0394 µM	–	–	–	–	–
CCC(Oc1ccc([Se]Cc2sc(-c3ccc(C(F)(F)F)cc3)nc2C)cc1C)C(=O)O (configuration not stated)	> 1 µM	0.0062 µM	0.0831 µM	–	–	–	–	–
Cc1cc(SCc2sc(-c3ccc(C(F)(F)F)c(F)c3)nc2C)ccc1OCC(=O)O	–	–	–	Toxic	21 µM	Active	Active	Active
